# “Also recorded” adds a separate entry of the source.
# What was measured:
# [1] = cited from earlier work
# [2] = immediate-release formulation, compared with fasting conditions; cited from earlier work
# [3] = cited from earlier work; remark: listed apart in the source
# [4] = test system: rheumatoid arthritis; settings: phase IIb studies, 12 weeks; cited from earlier work
# [5] = test system: plasma protein; settings: cited from earlier work
# [6] = test system: cytochrome P450 (CYP) 3A; settings: in vitro; cited from earlier work
# [7] = Population pharmacokinetic analysis; type: in vivo, human
# [8] = strong CYP3A inhibitor ketoconazole; cited from earlier work
# [9] = type: in vivo, human
# Outline: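 Used a two-compartment population PK model with first-order absorption and elimination, fitted by nonlinear mixed-effects modelling. Data were LC-MS plasma concentrations from healthy subjects and RA patients given 1–48 mg immediate-release oral doses. Simulations ran 200 replicates using demographics of RA patients from two phase IIb trials.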
# [10] = test system: CYP2D6; settings: in vitro; cited from earlier work
# [11] = Population analysis, point estimate (%RSE), final model
# [12] = matched on sex and creatinine clearance
# [13] = steady state, matching on other covariates
smiles,measurement,setting,value
O=C(Nc1nc2cccc(-c3ccc(CN4CCS(=O)(=O)CC4)cc3)n2n1)C1CC1 [filgotinib],oral clearance in subjects with RA compared with healthy subjects,[1],lower
C[C@@H]1CCN(C(=O)CC#N)C[C@@H]1N(C)c1ncnc2[nH]ccc12 [tofacitinib],oral clearance in subjects with RA compared with healthy subjects,[1],lower
"CC[C@@H]1CN(C(=O)NCC(F)(F)F)C[C@@H]1c1cnc2cnc3[nH]ccc3n12 [upadacitinib, Upadacitinib]",decrease of Cmax by food,[2],approximately 20%
same,delay of time to Cmax (Tmax) by food,[2],approximately 2 h
same,upadacitinib dose eliminated unchanged in urine,[3],Approximately 20%
same,accumulation in plasma,[3]; multiple twice-daily dosing,no accumulation
same,dose proportionality of exposures,[3]; over the evaluated dose range,approximately dose proportional
same,functional half-life,"[3]; phase I studies, immediate-release capsules",approximately 4 h
same,tolerability,"[3]; single doses up to 48 mg and multiple twice-daily doses up to 24 mg, immediate-release capsules",well-tolerated
same,safety profile,[4],acceptable safety profile
same,plasma protein binding,[5],< 50%
same,substrate status for CYP3A,[6],non-sensitive substrate
same,linearity of pharmacokinetics with respect to dose,[7]; 1-48 mg immediate-release doses,dose-proportional; also recorded: did not deviate significantly from linearity; also recorded: did not significantly deviate from linearity
same,ALAG1,"[7]; Bootstrap analysis, mean",0.48 h
same,Additive residual error SD,"[7]; Bootstrap analysis, mean",0.17 ng/mL
same,Exponent for the effect of body weight on Vc/F (θ5),"[7]; Bootstrap analysis, mean",0.50
same,Ka,"[7]; Bootstrap analysis, mean",20.1 h⁻¹
same,Proportional residual error SD,"[7]; Bootstrap analysis, mean",31%
same,Q/F,"[7]; Bootstrap analysis, mean",3.24 L/h
same,Ratio of CL/F in RA patients compared with healthy subjects (θ1),"[7]; Bootstrap analysis, mean",0.76
same,Ratio of CL/F in females compared with males (θ2),"[7]; Bootstrap analysis, mean",0.86
same,Ratio of Vc/F in females compared with males (θ4),"[7]; Bootstrap analysis, mean",0.75
same,Vc/F,"[7]; Bootstrap analysis, mean",145 L
same,Vp/F,"[7]; Bootstrap analysis, mean",65.4 L
same,ωIOV2 on ALAG1 (phase II study visits only),"[7]; Bootstrap analysis, mean",0.079
same,CL/F,"[7]; Bootstrap analysis, mean (188 successful runs out of 200)",39.8 L/h
same,ALAG1,"[7]; Bootstrap analysis, median",0.48 h
same,Additive residual error SD,"[7]; Bootstrap analysis, median",0.17 ng/mL
same,Exponent for the effect of body weight on Vc/F (θ5),"[7]; Bootstrap analysis, median",0.50
same,Ka,"[7]; Bootstrap analysis, median",12.2 h⁻¹
same,Proportional residual error SD,"[7]; Bootstrap analysis, median",31%
same,Q/F,"[7]; Bootstrap analysis, median",3.23 L/h
same,Ratio of CL/F in RA patients compared with healthy subjects (θ1),"[7]; Bootstrap analysis, median",0.76
same,Ratio of CL/F in females compared with males (θ2),"[7]; Bootstrap analysis, median",0.86
same,Ratio of Vc/F in females compared with males (θ4),"[7]; Bootstrap analysis, median",0.75
same,Vc/F,"[7]; Bootstrap analysis, median",145 L
same,Vp/F,"[7]; Bootstrap analysis, median",64.6 L
same,ωIOV2 on ALAG1 (phase II study visits only),"[7]; Bootstrap analysis, median",0.079
same,CL/F,"[7]; Bootstrap analysis, median (188 successful runs out of 200)",39.8 L/h
same,ALAG1,[7]; [11],0.48 (0.017) h
same,Additive residual error SD,[7]; [11],0.18 (13) ng/mL
same,Proportional residual error SD,[7]; [11],31 (13) %
same,Q/F,[7]; [11],3.23 (2.5) L/h
same,Ratio of CL/F in RA patients compared with healthy subjects (θ1),[7]; [11],0.76 (2.9)
same,Ratio of CL/F in females compared with males (θ2),[7]; [11],0.86 (2.8)
same,Ratio of Vc/F in females compared with males (θ4),[7]; [11],0.75 (1.6)
same,Vp/F,[7]; [11],64.3 (1.1) L
same,ωIOV2 on ALAG1 (phase II study visits only),[7]; [11],0.08 (1.5)
same,Exponent for the effect of body weight on Vc/F (θ5),"[7]; Population analysis, point estimate (%RSE), final model, (BW/74 kg)^θ5",0.50 (15.8)
same,Vc/F,"[7]; Population analysis, point estimate (%RSE), final model, reference male, 74 kg",146 (2.2) L
same,Ka,"[7]; Population analysis, point estimate, final model",12.3 h⁻¹
same,correlation of clearance with body weight,[7]; in vivo,not correlated
same,lower CL/F in females compared with males,[7]; in vivo,14%
same,effect of CYP2D6 phenotype on upadacitinib clearance,[7]; phenotype determined from pharmacogenetic analysis,not correlated; also recorded: not a statistically significant covariate
same,"absorption lag time (ALAG1), estimate (95% CI)",[7]; typical healthy male,0.48 (0.47–0.49) h
same,"mean absorption time (calculated as 1/Ka), estimate (95% CI)",[7]; typical healthy male,0.08 (0.04–0.12) h
same,"oral clearance (CL/F), population estimate (95% bootstrap CI)","[7]; typical healthy male, body weight 74 kg, creatinine clearance […]",39.7 (37.8–41.5) L/h
same,increase of upadacitinib exposures by ketoconazole,[8],approximately 75%
same,"AUC, body weight < 60 kg or > 100 kg compared with 60-100 kg",[9]; [12],same
same,"higher Cmax, body weight < 60 kg compared with 60-100 kg",[9]; [12],approximately 10%
same,"lower Cmax, body weight > 100 kg compared with 60-100 kg",[9]; [12],approximately 10%
same,higher Cmax in females compared with males,[9]; steady state,26%
same,higher upadacitinib AUC in females relative to males,[9]; [13],16%
same,higher upadacitinib AUC in subjects with RA relative to healthy volunteers,[9]; [13],32%
same,contribution of CYP2D6 to metabolism,[10],potentially minor metabolic contribution; also recorded: minor contributor

# Source: article PMC6028884 (Clinical Pharmacokinetics, 2017)
